Reference: ChEMBL document CHEMBL4041481, “Linker-switch approach towards new ATP binding site inhibitors of DNA gyrase B” (Eur J Med Chem, 2017)

Assays:
[1] = target: DNA gyrase subunit B (Escherichia coli) (UniProt P0AES6); test: Inhibition of Escherichia coli DNA ATCC 25922 gyrase B assessed as residual activity at 100 uM using relaxed pNO1 DNA as substrate incubated for 30 mins and measured by sybrGOLD staining based fluorescence assay; conditions: Escherichia coli ATCC 25922
How it was run: (§1)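 Gyrase supercoiling with 1.5 U enzyme and 0.75 µg relaxed pNO1 plasmid. 30 min at 37 °C, stopped with pH 5.0 TF buffer. Triplex capture on immobilized biotinylated oligonucleotide, 30 min at room temperature. Residual activity at 100 µM; 1% DMSO negative control.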

DNA gyrase subunit B [2] = target: T1, DNA gyrase subunit B (Escherichia coli, UniProt P0AES6); test: Inhibition of Escherichia coli ATCC 25922 DNA gyrase B using relaxed pNO1 DNA as substrate incubated for 30 mins and measured by sybrGOLD staining based fluorescence assay
[3] = target: DNA gyrase subunit B (Staphylococcus aureus) (UniProt P0A0K8); test: Inhibition of Staphylococcus aureus DNA gyrase B assessed as residual activity at 100 uM using relaxed pNO1 DNA as substrate incubated for 30 mins and measured by sybrGOLD staining based fluorescence assay
How it was run: as §1, with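 “temperature. Washed, SybrGOLD-stained, fluorescence 485/535 nm.” for “temperature.”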

DNA gyrase subunit B [4] = target: DNA gyrase subunit B (Staphylococcus aureus, UniProt P0A0K8); test: Inhibition of Staphylococcus aureus DNA gyrase B using relaxed pNO1 DNA as substrate incubated for 30 mins and measured by sybrGOLD staining based fluorescence assay
DNA gyrase subunit B [5] = target: T1, DNA gyrase subunit B; test: Binding affinity to Escherichia coli ATCC 25922 DNA gyrase B by surface plasmon resonance assay
How it was run: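 Running buffer: 10 mM Hepes, 150 mM NaCl, 3 mM EDTA, 0.005% P20, pH 7.4, plus 1% DMSO. Injections at 30 µL/min for 90 s, 120 s dissociation. At least eight concentrations, three parallel titrations. Kd from 1:1 steady-state fit of responses 5 s before injection end.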

[6] = Inhibition of Staphylococcus aureus DNA gyrase using relaxed pBR322 DNA as substrate after 3 hrs by agarose electrophoresis
[7] = Inhibition of Escherichia coli DNA gyrase using relaxed pBR322 DNA as substrate after 3 hrs by agarose electrophoresis

Row | Activity [1] [%] | IC50 (DNA gyrase subunit B [2]) [µM] | SMILES | also measured
1 | 100 | – | COC(=O)CC(=O)N1CCC(NC(=O)c2cc3ccccc3[nH]2)CC1 | –
2 | 100 | – | Nc1ncc(C(=O)N2CCN(C(=O)c3ccc[nH]3)CC2)[nH]1 | –
3 | 100 | – | COC(=O)CCC(=O)N1CCC(N(Cc2ccccc2)C(=O)c2cc3ccccc3[nH]2)CC1 | –
4 | 100 | – | Nc1ncc(C(=O)N2CCN(C(=O)c3c[nH]c4ccccc34)CC2)[nH]1 | –
5 | 100 | – | C=CCN(C(=O)c1cc2ccccc2[nH]1)C1CCN(C(=O)CCC(=O)O)CC1 | –
6 | 100 | – | O=C(O)CNC(=O)[C@H]1CC[C@@H](NC(=O)c2cc(Br)c(Br)[nH]2)CC1 | –
7 | – | 8.08 | O=C(NC1CCN(C(=O)c2ccc(O)c(O)c2)CC1)c1cc(Cl)c(Cl)[nH]1 | –
8 | – | 3.18 | O=C(O)CCCC(=O)N1CCC(NC(=O)c2cc(Br)c(Br)[nH]2)CC1 | Activity [3]: 71%
9 | – | 15.1 | O=C(O)CNC(=O)[C@H]1CC[C@H](NC(=O)c2cc(Br)c(Br)[nH]2)CC1 | –
10 | 100 | – | COC(=O)c1cccc(CN2CCC(NC(=O)c3cc(Br)c(Br)[nH]3)CC2)c1 | –
11 | 100 | – | O=C(O)CCNC(=O)[C@H]1CC[C@H](CNC(=O)c2cc(Br)c(Br)[nH]2)CC1 | –
12 | – | 63.1 | O=C(O)c1ccc(CN2CCC(NC(=O)c3cc(Br)c(Br)[nH]3)CC2)cc1 | Activity [3]: 100%
13 | – | 150 | O=C(NC1CCN(C(=O)c2ccc(O)c(O)c2)CC1)c1cc2ccccc2[nH]1 | –
14 | 100 | – | C=CCN(C(=O)c1cc2ccccc2[nH]1)C1CCN(C(=O)CCC(=O)OC)CC1 | –
15 | – | 100 | O=C(O)CCNC(=O)[C@H]1CC[C@@H](NC(=O)c2cc(Br)c(Br)[nH]2)CC1 | –
16 | 100 | – | O=C(O)CCC(=O)N1CCC(NC(=O)c2ccc[nH]2)CC1 | –
17 | 100 | – | COC(=O)CNC(=O)[C@H]1CC[C@@H](NC(=O)c2cc(Br)c(Br)[nH]2)CC1 | –
18 | 78 | – | COC(=O)CC(=O)N1CCN(C(=O)c2cc(Br)c(Br)[nH]2)CC1 | –
19 | 88 | – | COC(=O)c1ccc(C(=O)N2CCC(NC(=O)c3cc4ccccc4[nH]3)CC2)cc1 | –

Row | Activity [1] [%] | IC50 (DNA gyrase subunit B [2]) [µM] | SMILES | also measured
20 | – | 20.9 | COC(=O)CCC(=O)N1CCC(NC(=O)c2cc(Br)c(Br)[nH]2)CC1 | –
21 | 100 | – | N#Cc1ccc(C(=O)N2CCC(NC(=O)c3cc(Br)c(Br)[nH]3)CC2)cc1 | –
22 | – | > 50 | CC(C)(C)OC(=O)N1CCC(NC(=O)c2cc(Br)c(Br)[nH]2)CC1 | –
23 | 100 | – | O=C(O)CCNC(=O)[C@H]1CC[C@H](NC(=O)c2cc(Br)c(Br)[nH]2)CC1 | –
24 | – | 20 | COC(=O)CCC(=O)N1CCC(NC(=O)c2[nH]c(C)c(Cl)c2Cl)CC1 | –
25 | – | 49.2 | O=C(O)C(=O)N1CCC(NC(=O)c2cc(Br)c(Br)[nH]2)CC1 | –
26 | 100 | – | COC(=O)CCNC(=O)[C@H]1CC[C@H](CNC(=O)c2cc(Br)c(Br)[nH]2)CC1 | –
27 | 100 | – | COC(=O)CCC(=O)N1CCC(NC(=O)c2ccc[nH]2)CC1 | –
28 | – | 4.35 | CCOC(=O)C(=O)N1CCC(NC(=O)c2cc(Br)c(Br)[nH]2)CC1 | Activity [3]: 74%
29 | 100 | – | COC(=O)CCC(=O)N1CCC(NC(=O)c2cc3ccccc3[nH]2)CC1 | –
30 | 100 | – | O=C(O)CCC(=O)N1CCC(N(Cc2ccccc2)C(=O)c2cc3ccccc3[nH]2)CC1 | –
31 | 36 | – | C=CCN(C(=O)c1cc(Br)c(Br)[nH]1)C1CCN(C(=O)CCC(=O)OC)CC1 | –
32 | 100 | – | COC(=O)CCNC(=O)[C@H]1CC[C@H](NC(=O)c2cc(Br)c(Br)[nH]2)CC1 | –
33 | – | 11.2 | COC(=O)CCCC(=O)N1CCC(NC(=O)c2cc(Br)c(Br)[nH]2)CC1 | –
34 | – | 10.8 | O=C(O)CC(=O)N1CCC(NC(=O)c2cc(Br)c(Br)[nH]2)CC1 | Activity [3]: 80%
35 | 29 | – | C=CCN(C(=O)c1cc(Br)c(Br)[nH]1)C1CCN(C(=O)CCC(=O)O)CC1 | –
36 | – | 1080 | O=C(O)CC(=O)N1CCN(C(=O)c2cc(Br)c(Br)[nH]2)CC1 | IC50 (DNA gyrase subunit B [4]): Not Active
37 | 100 | – | COC(=O)CNC(=O)[C@H]1CC[C@H](NC(=O)c2cc(Br)c(Br)[nH]2)CC1 | –
38 | 100 | – | Nc1ncc(C(=O)N2CCN(C(=O)[C@@H]3CCCN3)CC2)[nH]1 | –

Row | Activity [1] [%] | IC50 (DNA gyrase subunit B [2]) [µM] | SMILES | also measured
39 | – | 49.5 | O=C(O)c1cccc(CN2CCC(NC(=O)c3cc(Br)c(Br)[nH]3)CC2)c1 | Activity [3]: 100%; Kd (DNA gyrase subunit B [5]): 11.2 µM
40 | – | 100 | O=C(O)CC(=O)N1CCC(NC(=O)c2cc3ccccc3[nH]2)CC1 | –
41 | – | 480 | COC(=O)c1ccc(C(=O)N2CCC(NC(=O)c3cc(Br)c(Br)[nH]3)CC2)cc1 | –
42 | 100 | – | Nc1ncc(C(=O)N2CCN(Cc3ccc[nH]3)CC2)[nH]1 | –
43 | 100 | – | O=C(O)CCC(=O)N1CCC(NC(=O)c2cc3ccccc3[nH]2)CC1 | –
44 | – | 1.55 | O=C(O)CCC(=O)N1CCC(NC(=O)c2cc(Br)c(Br)[nH]2)CC1 | Kd (DNA gyrase subunit B [5]): 12.6 µM; IC50 (DNA gyrase subunit B [4]; read-out: IC50): 93.8 µM
45 | 100 | – | Nc1ncc(C(=O)N2CCN(C(=O)c3cccnc3)CC2)[nH]1 | –
46 | 100 | – | COC(=O)CCC(=O)N1CCC(N(Cc2ccccc2)C(=O)c2cc(Br)c(Br)[nH]2)CC1 | –
47 | 100 | – | CC(C)(C)OC(=O)N1CCC(NC(=O)c2cc3ccccc3[nH]2)CC1 | –
48 | 100 | – | COC(=O)CNC(=O)[C@H]1CC[C@H](CNC(=O)c2cc(Br)c(Br)[nH]2)CC1 | –
49 | – | – | CO[C@@H]1[C@@H](OC(N)=O)[C@@H](O)[C@H](Oc2ccc3c(O)c(NC(=O)c4ccc(O)c(CC=C(C)C)c4)c(=O)oc3c2C)OC1(C)C [NOVOBIOCIN] | IC50 [6]: 0.01 µM; IC50 [7]: 0.08 µM
50 | 100 | – | COC(=O)CCNC(=O)[C@H]1CC[C@@H](NC(=O)c2cc(Br)c(Br)[nH]2)CC1 | –
51 | – | 2.84 | O=C(NC1CCN(C(=O)c2ccc(O)c(O)c2)CC1)c1cc(Br)c(Br)[nH]1 | –
52 | – | 49.5 | O=C(O)CCC(=O)N1CCC(N(Cc2ccccc2)C(=O)c2cc(Br)c(Br)[nH]2)CC1 | Kd (DNA gyrase subunit B [5]): 11.2 µM
53 | – | 13.7 | COC(=O)CC(=O)N1CCC(NC(=O)c2cc(Br)c(Br)[nH]2)CC1 | –
54 | – | 14.9 | O=C(O)c1ccc(C(=O)N2CCC(NC(=O)c3cc(Br)c(Br)[nH]3)CC2)cc1 | Activity [3]: 84%; Kd (DNA gyrase subunit B [5]): 256 µM
55 | 100 | – | O=C(O)c1ccc(C(=O)N2CCC(NC(=O)c3cc4ccccc4[nH]3)CC2)cc1 | –
56 | – | 0.48 | Cc1[nH]c(C(=O)NC2CCN(C(=O)CCC(=O)O)CC2)c(Cl)c1Cl | –
57 | 100 | – | COC(=O)c1ccc(CN2CCC(NC(=O)c3cc(Br)c(Br)[nH]3)CC2)cc1 | –
